Compound activity: PubChem, The Scripps Research Institute Molecular Screening Center
OX1R antag-1 = OX1R (human) antagonism. OX1R-expressing cells, FRET antagonist read-out. inhibition, % at 6.6 µM. 1.8% of 330,000 active. AID 485270; in the data active = inhibition mostly above about 38%, no sharp cut-off; inactive = mostly below about 40%;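 also: 0% = agonist challenge alone and 100% = reference antagonist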
Target sequence (O43613 whole entry, looked up): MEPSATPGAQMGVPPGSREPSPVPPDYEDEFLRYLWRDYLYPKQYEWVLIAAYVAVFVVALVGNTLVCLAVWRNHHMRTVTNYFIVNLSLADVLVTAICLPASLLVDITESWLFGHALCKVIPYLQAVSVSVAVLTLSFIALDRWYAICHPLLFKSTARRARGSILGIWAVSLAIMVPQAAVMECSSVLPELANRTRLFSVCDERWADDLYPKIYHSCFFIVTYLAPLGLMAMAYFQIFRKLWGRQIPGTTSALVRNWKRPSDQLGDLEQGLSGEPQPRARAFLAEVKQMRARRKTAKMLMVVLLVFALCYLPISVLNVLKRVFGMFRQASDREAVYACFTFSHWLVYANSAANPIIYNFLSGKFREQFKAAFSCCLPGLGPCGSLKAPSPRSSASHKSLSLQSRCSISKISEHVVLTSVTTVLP
TAAR1 antag = human TAAR1 antagonism; CHO RD-HGA16 TAAR1, Fluo-8 calcium fluorescence, antagonist; inhibition, % at 3 µM; 1.5% of 360,000 active;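 active = inhibition above a per-plate cutoff, the mean inhibition of test compounds on that plate plus 3 SD, cut at about 49% in these data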;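 also: 0% = DMSO plus EC80 beta-PEA response and 100% = DMSO alone without agonist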
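Test system: hTAAR1-expressing CHO RD-HGA16 cells, Gα16-coupled; Probe or stimulus: EC80 β-phenethylamine stimulus; Compound dosing: single nominal final test compound concentration of 3 µM; Timing: 140 s kinetic read after compound, 140 s after agonist; Signal: Fluo-8 calcium-sensitive fluorescence; Measure: % inhibition of agonist calcium response; Controls: DMSO and EC80 PEA controls.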
TAAR1 ag = human TAAR1 agonism; AID 624467; Q96RJ0; activation, % at 3 µM; CHO RD-HGA16 TAAR1, Fluo-8 calcium fluorescence; vehicle wells 0%, saturating PEA agonist 100%; 0.99% of 360,000 active;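 active = activation above the mean activation of all test compounds in the run plus 3 SD, cut at about 38% in these data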
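System: CHO-derived RD-HGA16 cells with stable Gα16 and human TAAR1 / Times: 17-24 h plating, Fluo-8 75 min 37 °C, 30 min RT / Technique: calcium-sensitive Fluo-8 signal, excitation 470-495, emission 515-575 nm / Measure: % activation relative to PEA EC100 response / Benchmarks: DMSO and PEA EC100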
GPR7 antagonist = antagonists of human GPR7 (neuropeptides B/W receptor 1). 1.1% of 290,000 active. GPR7-expressing cells, fluorescence antagonist assay. AID 1861. P48145. inhibition, % at 4.4 µM; in the data active = inhibition above about 16%, passing the limit was not always enough;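 also: cells stimulated with the agonist NPW; 0% = agonist with vehicle and 100% = vehicle without agonist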
Target sequence (P48145 whole entry, looked up): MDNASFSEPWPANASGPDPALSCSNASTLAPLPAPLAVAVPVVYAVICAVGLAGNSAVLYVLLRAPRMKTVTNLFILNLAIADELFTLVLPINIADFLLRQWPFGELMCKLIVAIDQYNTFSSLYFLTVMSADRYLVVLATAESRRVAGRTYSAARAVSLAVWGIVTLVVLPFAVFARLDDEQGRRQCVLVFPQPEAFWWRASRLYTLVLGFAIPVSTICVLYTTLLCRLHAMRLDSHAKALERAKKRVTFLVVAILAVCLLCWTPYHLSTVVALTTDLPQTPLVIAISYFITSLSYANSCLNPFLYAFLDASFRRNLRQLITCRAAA
CHO parental Ca = counter-screen for OX1R antagonists: effect in parental CHO cells | parental CHO-K1, ATP-induced calcium, Fluo-8 fluorescence | inhibition, % at 5.6 µM | 0.63% of 330,000 active;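 active = inhibition above that plate's mean sample inhibition plus 3 SD, cut at about 26% in these data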;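 also: 0% = ATP-challenged DMSO wells and 100% = DMSO wells without ATP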
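Measured by: calcium-sensitive Fluo-8 fluorescence / Test system: CHO parental line / Controls: ATP-challenged DMSO wells low, unchallenged DMSO wells high / Measure: % inhibition / Compound: single nominal dose of 5.6 µM per compound / Replicates: single well per compound, no replicates / Reagent: ATP as calcium-mobilizing challenge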
OX1R antag-2 = human HCRTR1 antagonism; CHO/OX1R cells, Fluo-8 calcium fluorescence, orexin A; 0.43% of 330,000 active; O43613; inhibition, % at 5 µM;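 active = inhibition above its plate's threshold, mean inhibition of all tested compounds on the plate plus 3 SD, cut at about 37% in these data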;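 also: 0% = orexin A challenge wells and 100% = SB-334867-A antagonist wells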
TAAR1 nonsel count = nonselective antagonist in TAAR1 antagonist counter-screen | 77% of 2,400 active | counterscreen cell line, calcium fluorescence, antagonist mode | shares compounds with TAAR1 antag | inhibition, % at 3 µM | AID 651780; in the data active = inhibition above about 22%;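 also: CHO-Ga16 host cells stimulated with ATP at an EC80 level; 0% = agonist EC80 plus vehicle and 100% = vehicle without agonist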
TAAR1 antag conf = confirmation of human TAAR1 antagonists. shares compounds with TAAR1 antag. TAAR1-expressing cells, fluorescence antagonist read-out. inhibition, % at 3 µM. 40% of 2,400 active; in the data active = inhibition above about 49%;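 also: CHO-Ga16 host cells challenged with agonist PEA near its EC80; 0% = agonist at EC80 plus vehicle and 100% = vehicle with no agonist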
Ga16 ag counter = counter-screen for TAAR1 antagonists: nonselective Ga16 agonists. shares compounds with TAAR1 antag. Ga16-expressing cells, calcium fluorescence, agonist counterscreen. activation, % at 3 µM. 18% of 2,400 active. AID 651953; in the data active = activation above about 12%;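 also: 0% = vehicle wells and 100% = saturating stimulus response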
TAAR1 ag counter = activates human TAAR1 in antagonist counter-screen; shares compounds with TAAR1 antag; hTAAR1 cell line, fluorescence activation, agonist mode; activation, % at 3 µM; 2% of 2,400 active; in the data active = activation above about 37%;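 also: CHO cells stably expressing TAAR1 with calcium dye readout; 0% = DMSO vehicle and 100% = full agonist response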
An asterisk follows results filed as active; / = no result shown. Most compounds without a hit are left out; they make up all but 4.6% or so of the library.

SMILES	OX1R antag-1	TAAR1 antag	TAAR1 ag	GPR7 antagonist	CHO parental Ca	OX1R antag-2	TAAR1 nonsel count	TAAR1 antag conf	Ga16 ag counter	TAAR1 ag counter
CCOC(=O)N1CCN(C(=O)C2CCC(=O)N(Cc3ccc(Cl)cc3)C2)CC1 (centres undefined)	10	-10	2	-10	-18	3	/	/	/	/
CC(C)Oc1cccc(-c2cc(C(=O)N3CCN(S(C)(=O)=O)CC3)c3ccccc3n2)c1	26	43	19	-6	-16	-40	/	/	/	/
CSc1nc2nccc(-c3ccc(Oc4ccccc4)cc3)n2n1	12	56*	11	-7	-4	-35	16	22	2	10
C=CC[C@@H](CC(=O)NCCO)C(=O)NC[C@H](OC(=O)[C@@H](CC=C)Cc1ccc(F)cc1)c1ccccc1	33	78*	31	/	-12	-1	32*	63*	13*	15
Cc1ccc(NC(=O)CN2C(=O)NC(C)(c3ccc(Cl)cc3)C2=O)cc1S(=O)(=O)N1CCOCC1 (centres undefined)	1	11	5	16	0	-1	/	/	/	/
Cc1ccc(S(=O)(=O)Nc2ccc(C(=O)N3CCCC3)cc2)cc1	11	-8	2	-9	-4	-27	/	/	/	/
Cc1ccc(Cn2ncc3c(N4CCN(Cc5ccc(Cl)cc5)CC4)ncnc32)cc1	32	-25	11	1	-23	-30	/	/	/	/
O=C(Nc1ccc(-c2noc(CCc3ccccc3)n2)cc1)c1cccnc1	26	69*	24	2	9	16	37*	51*	14*	14
Clc1ccc(CNc2ccccc2NCc2ccc(Cl)nc2)cn1	8	-26	2	4	0	-31	/	/	/	/
C(=NOCc1ccccc1)c1ccncc1	/	-20	0	/	/	/	/	/	/	/
COc1ccc(S(=O)(=O)Cc2ccc(C(=O)N3CCN(c4cccc(C)c4)C(C)C3)o2)cc1 (centres undefined)	13	59*	4	-8	-4	-30	31*	38	10	9
Cc1ccc(-c2nc3ccccc3s2)cc1S(=O)(=O)N1CCOCC1	15	4	11	-4	-4	-20	/	/	/	/
CC(C)(C)c1cnnn1-c1ccc(NC(=O)c2ccc(Br)o2)cc1	17	58*	7	-14	-13	-24	12	16	2	-1
COc1ccc(CC(=O)Nc2cccc(-c3nnc(-c4ccc(C)cc4)o3)c2)cc1OC	26	82*	24	-9	-9	-30	53*	69*	17*	15
Nc1nc(/C=C/c2cccnc2)nc(-c2ccccc2O)n1	39	67*	33	-5	9	-7	32*	58*	14*	18
COc1ccc(Nc2cc(C(=O)NCc3ccco3)c3ccccc3n2)c(OC)c1	18	51*	8	2	-14	-28	9	24	6	3
O=C(COC(=O)C1CC2C=CC1C2)Nc1cccc(S(=O)(=O)N2CCOCC2)c1 (centres undefined)	28	-24	3	-6	1	-15	/	/	/	/
COc1ccccc1CCn1cnc(-c2cccc(F)c2)c1CC(C)C	/	51*	19	/	/	/	35*	67*	16*	55*
CCOC(=O)/C(C#N)=C\c1ccc(OCC(=O)Nc2ccc(C)cc2C)c(OC)c1	23	-6	14	-11	-13	-7	/	/	/	/
CCOc1ccccc1N(CC(=O)Nc1ccc(OC)cc1)S(=O)(=O)c1ccccc1	18	20	1	-2	-24	-27	/	/	/	/
COc1cc(-c2cc(C(=O)Nc3ccc(C)c(S(=O)(=O)N4CCOCC4)c3)c3ccccc3n2)cc(OC)c1OC	9	74*	14	/	-5	-12	40*	55*	10	7
O=C(Nc1cccc(S(=O)(=O)N2CCOCC2)c1)c1cc(=O)[nH]c2ccccc12	1	-20	17	/	-16	-5	/	/	/	/
O=C(CNC(=O)CNC(=O)c1ccc(Cl)cc1Cl)NCc1cccc(Cl)c1	18	-11	3	14	-19	-11	/	/	/	/
O=S1(=O)CC(N2CCC(Cc3ccccc3)CC2)CN1Cc1ccc(F)cc1 (centres undefined)	/	17	0	/	/	/	/	/	/	/
Cc1c(Cc2ccccc2)[n+](=O)c2ccccc2n1[O-]	/	-16	0	/	/	/	/	/	/	/
SMILES	OX1R antag-1	TAAR1 antag	TAAR1 ag	GPR7 antagonist	CHO parental Ca	OX1R antag-2	TAAR1 nonsel count	TAAR1 antag conf	Ga16 ag counter	TAAR1 ag counter
COc1ccc(NC(=O)CN(C)C(=O)c2ccc3c(c2)CC(c2ccccc2)OC3=O)cc1 (centres undefined)	/	-5	5	/	/	/	/	/	/	/
N#CCc1ccccc1C(=O)OCC(=O)N(Cc1ccccc1)Cc1ccccc1	0	64*	14	/	0	5	29*	51*	6	4
CSc1ccc(CN(C)C(=O)C(Cc2ccccc2)NC(=O)c2ccccc2)cc1 (centres undefined)	70*	82*	9	11	-23	-1	34*	57*	10	10
CC(C)(C)OC(=O)CNC(=O)c1[nH]cnc1C(=O)NCCCCCNC(=O)OC(C)(C)C	26	68*	29	-10	3	-11	41*	60*	16*	16
Cc1ccc(NC(=O)CN(C)C(=O)c2cc(-c3cccs3)nn2-c2ccccc2)cc1	4	55*	5	/	-30	-14	22*	39	6	5
O=C1N[C@@H](c2ccccc2)COC(=O)[C@H](Cc2ccc(F)cc2)CC/C=C/C[C@@H]1CC(=O)N(CCO)Cc1ccccc1	8	43	7	/	-19	4	/	/	/	/
COc1ccc(-c2noc(CCC(=O)N3CCN(c4ccccc4C(F)(F)F)CC3)n2)cc1	10	65*	5	/	-15	-2	28*	48	11	15
CC(=O)OC(C=C(C)C)C/C(C)=C/COc1c2ccoc2cc2oc(=O)ccc12 (centres undefined)	/	70*	3	/	/	/	28*	54*	9	25
CCC(=O)Nc1ccc(N2CCN(C(=O)c3cccs3)CC2)cc1	29	0	4	-19	-3	-5	/	/	/	/
CCOc1ccc(-c2ccc(/C=C3/C(=N)N4C(C)=CSC4=NC3=O)o2)c([N+](=O)[O-])c1	10	59*	12	-11	0	0	38*	50*	9	3
COc1ccc(CNC(=O)COc2cc3c(c4oc(=O)cc(C)c24)CCC(C)(C)O3)cc1OC	42*	62*	0	9	-9	-17	23*	31	4	4
CC(C)CCNC(=O)c1cc(-c2cccs2)nc2ccccc12	2	66*	8	6	-9	-30	29*	46	6	3
